In the library only some 2.5% were active in any assay of this set; here they are far more common.
Insulin prom up = MIN6 insulin promoter up-regulation; MIN6 insulin promoter-GFP reporter, high-content imaging; hits give high values; z-score at 5 µM; 190,000 compounds, 0.3% hits; AID 1625;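 active = z-score above 3 at 5 µM with at least 500 cells counted in the well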
NPY1 pot ag = potentiates or activates human NPY-Y1 receptor; P25929; activation, % at 3.6 µM; AID 1304; NPY-Y1 expressing cells, potentiator/agonist activation; 220,000 compounds, 0.37% hits; in the data active = activation above about 33%, passing the limit was not always enough;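 note: cells stimulated with NPY at EC10 then isoproterenol at EC100; 0% = low agonist plus stimulus and 100% = saturating agonist plus stimulus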
NPY Y2 blocker = blocks the human neuropeptide Y Y2 receptor; P49146; NPY-Y2 expressing cells, antagonist mode; inhibition, % at 2.7 µM; 140,000 compounds, 0.99% hits; AID 793; in the data active = inhibition above about 17%;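 note: 0% = vehicle with agonist challenge and 100% = reference antagonist with challenge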
Target sequence (P49146 whole entry, looked up): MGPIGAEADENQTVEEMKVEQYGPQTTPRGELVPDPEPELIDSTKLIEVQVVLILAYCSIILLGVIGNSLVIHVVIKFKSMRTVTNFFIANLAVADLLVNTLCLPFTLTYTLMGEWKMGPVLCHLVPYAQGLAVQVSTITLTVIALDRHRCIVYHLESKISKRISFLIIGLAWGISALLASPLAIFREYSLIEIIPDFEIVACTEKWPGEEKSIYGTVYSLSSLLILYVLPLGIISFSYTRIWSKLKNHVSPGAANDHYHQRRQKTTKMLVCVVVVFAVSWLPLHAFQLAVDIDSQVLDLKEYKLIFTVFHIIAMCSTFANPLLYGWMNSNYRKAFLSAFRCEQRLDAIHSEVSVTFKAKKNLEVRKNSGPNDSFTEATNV
Insulin prom inh = TRM-6 insulin promoter activity inhibition; TRM-6 cells (human fetal islet line), insulin promoter-eGFP reporter, imaging; reporter expression induced with tamoxifen; 130,000 compounds, 0.9% hits; AID 1273; inhibition, % at 2 µM;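 active = inhibition above the mean plus 3 SD, with well images judged a real hit on visual review, cut at about 60% in these data, passing the limit was not always enough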
NPY Y1 blocker = blocks the human neuropeptide Y Y1 receptor. P25929. HEK293-CNG Y1 cells, membrane potential fluorescence; NPY at EC95, then isoproterenol. inhibition, % at 3.6 µM. 200,000 compounds, 1% hits;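 active = inhibition above the campaign mean inhibition of all tested compounds plus 3 SD, cut at about 20% in these data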;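 note: 0% = DMSO wells given NPY plus isoproterenol and 100% = isoproterenol alone without NPY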
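Material: HEK293 cells with Y1 receptor plus CNG channel; times: compound incubation 1 h at room temperature, readout 45 min post-stimulation; signal: fluorescence, membrane potential probe; read-out basis: fluorescence ratio normalized to % inhibition between controls; benchmarks: full-block control isoproterenol-only wells, zero-block control NPY plus isoproterenol wells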
NPY2 pot ag = potentiators or agonists of human neuropeptide Y receptor Y2 | cells expressing NPY-Y2, potentiator/agonist read-out | AID 1359 | activation, % at 3.6 µM | 220,000 compounds, 0.45% hits; in the data active = activation above about 27%;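 note: cells stimulated with NPY near EC25 plus isoproterenol at EC100; 0% = vehicle plus submaximal agonist and 100% = vehicle plus saturating agonist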
* marks the source's active call; other numbers are inactive results; ? = inconclusive; . = no result given.

SMILES | Insulin prom up | NPY1 pot ag | NPY Y2 blocker | Insulin prom inh | NPY Y1 blocker | NPY2 pot ag
Cc1ccc(NC(=O)c2cc(-c3ccc(C)o3)nc3ccccc23)cc1 | -0.17 | -187 | 115* | 3 | 118* | -132
Cc1ccc(NS(=O)(=O)c2cccc(C(=O)NCC(c3cccs3)N(C)C)c2)cc1 (configuration not stated) | -0.25 | -4 | . | . | 0 | 12
COc1cc2c(cc1NC(=O)c1cccnc1)CCCC2 | -0.18 | -13 | 0 | -53 | -6 | 6
O=C(Nc1cccc(Cl)c1)Nc1cc(S(=O)(=O)N2CCOCC2)ccc1N1CCCC1 | . | 27 | 1 | 32 | -2 | 21
CC(C)N(Cc1nc(-c2ccc(Cl)cc2)no1)Cc1nccn1C | -0.52 | 6 | . | . | 2 | 2
COC(=O)c1ccc(NC(=O)c2ccc(CN3CCOCC3)cc2)cc1 | -0.84 | -2 | 2 | 15 | -10 | 18
O=C(NC1CCCC1)C(c1ccccc1)N(Cc1ccco1)C(=O)Cc1cccs1 (configuration not stated) | -0.27 | -32 | 39* | -10 | 77* | -23
Cc1ccccc1CS(=O)(=O)c1nnc([C@H](Cc2ccccc2)NC(=O)OC(C)(C)C)o1 | 1.4 | 7 | 0 | 78* | -1 | 8
C=CCn1c(-c2cccs2)nc2ccccc21 | 0.71 | -33 | 4 | 80* | 4 | 3
O=C1COc2ccc(C(=O)COc3ccc([N+](=O)[O-])cc3)cc2N1 | 0.32 | 8 | . | . | . | -2
COc1ccc2c(c1)-c1nc(/N=C/c3ccc(O)cc3)sc1CC2 | . | 16 | 1 | 77* | 7 | 9
Cc1nn(-c2ccc(F)cc2)c2sc(C(=O)O)cc12 | . | -36 | 19* | -38 | 23* | -26
OCCN(Cc1ccccc1)Cc1ccc(F)c(F)c1 | 0.02 | 9 | 0 | 9 | 5 | 0
CCCCOc1ccc(C(=O)C(CN2CCOCC2)c2ccccc2)cc1 (configuration not stated) | . | -3 | 4 | 78* | 3 | -23
c1ccc(-c2ccccc2OCCCN2CCCCC2)cc1 | 0.53 | 13 | 18* | -13 | 28* | -6
CC(C)(C)NC(=O)NC(=O)CN1CCN(c2ncc(C(F)(F)F)cc2Cl)CC1 | 0.23 | 14 | 2 | 68* | -1 | 4
N#CC1=C(c2ccc(-c3ccccc3)cc2)COC1=O | -0.04 | -5 | . | -13 | -1 | -11
CC(=O)C(=Cc1cn(-c2ccccc2)nc1-c1ccccc1)C(C)=O | 3.2* | -2 | . | . | -3 | -5
COc1ccc(C(=O)Nc2cccc3cccnc23)cc1OC | 0.02 | -29 | 3 | 19 | 8 | -1
CC1CC(=O)NN=C1c1ccc(N)c([N+](=O)[O-])c1 (configuration not stated) | -0.54 | -69 | 78* | -14 | 65* | -18
CN(CCOC(=O)c1ccccc1)Cc1ccccc1 | -0.31 | 13 | 3 | -27 | 8 | -5
COc1ccc2nc(NC(=O)c3cc(S(=O)(=O)N4CCOCC4)ccc3C)sc2c1 | . | -23 | 1 | 31 | 6 | 6
COc1cc2c(cc1OC)-c1cc(N3CCCc4ccccc43)nc(=O)n1CC2 | -1.8 | -40 | 136* | . | 123* | -10
COc1ccc(-n2c(C)c(C(C)=O)c(C(C)=O)c2C)cc1OC | -0.45 | 1 | -3 | 71* | -2 | -18
COc1ccc(N2CCN(c3oc(COc4ccc(Cl)cc4)nc3C#N)CC2)cc1 | -0.24 | -40 | 24* | . | 49* | -8
SMILES | Insulin prom up | NPY1 pot ag | NPY Y2 blocker | Insulin prom inh | NPY Y1 blocker | NPY2 pot ag
CC(C)(C)NC(=O)c1cccc(NC(=O)c2cccc(O)c2)c1 | 0.25 | 7 | -1 | 67 | -2 | 0
C=CC[n+]1c(-c2ccc(OCC)cc2)csc1NNC(=O)Nc1ccccc1 | . | 95* | 1 | 37 | -14 | 81*
Nc1ccnn1Cc1ccncc1 | 2.4 | 9 | . | . | 0 | -1
CCOC(=O)c1sc(NC(=O)CC)nc1C | -1.5 | -12 | . | . | -1 | 3
CCN1CCN(CCCOc2ccccc2-c2ccccc2)CC1 | -0.32 | -37 | . | . | 8 | -27
NNC(=O)Cn1c(-c2nonc2N)nc2ccccc21 | 0.07 | -19 | . | . | -1 | -10
CCOc1ccc(NC(=O)N[C@@H](CCSC)C(=O)OC)cc1 | -0.25 | 13 | 2 | 53 | -3 | 0
COc1cccc(NC(=O)C(c2ccccc2)N2CCCC2)c1 (configuration not stated) | 1.7 | -21 | . | . | 10 | 1
O=C(NCc1cccnc1)c1ccc(-c2ccc(Cl)cc2)o1 | 0.1 | 16 | . | . | -2 | 0
CC1(C)CC(=O)C/C(=N\NC(=O)C2C3CCCCC32)C1 (configuration not stated) | 0.05 | -15 | . | . | -1 | -9
CCOC(=O)c1c(NC(=O)CSc2ncccn2)sc2c1CCN(Cc1ccccc1)C2 | -0.74 | -79 | 17* | -39 | 33* | -32
COC(=O)[C@@H]1C(c2c(OC)cc(OC)cc2OC)=NO[C@H]1C(=O)OC | -0.82 | 56* | -1 | . | -10 | 42*
O=C(O)[C@H]1CCCC[C@H]1C(=O)Nc1ccc(Nc2ccccc2)cc1 | . | 49* | -4 | 8 | -9 | 34*
CCC(C)(C)NC(=O)CCCSc1nc2ccccc2[nH]1 | -0.12 | 21 | . | . | . | 22
O=C(COc1ccc([N+](=O)[O-])cc1)N(Cc1ccccc1)Cc1ccccc1 | -0.39 | -16 | 23* | -56 | 21* | -8
N#Cc1cc(-c2ccccc2)[nH]c1-c1nccc2ccccc12 | -0.73 | -20 | . | . | . | -10
CCc1ccc(-c2nc(CN3CCC(C(=O)N4CCN(c5ccccc5)CC4)CC3)c(C)o2)cc1 | ? | -75 | 31* | . | 47* | -28
CCOC(=O)COc1ccc(C(=O)NC2CCCCC2)cc1 | 4.2* | 1 | 2 | 0 | 2 | -15
CN(C)C=Nc1ccc(Cl)c(Cl)c1 | -0.06 | 0 | . | . | . | -22
CCCCC(C)(O)C/C=C/[C@H]1[C@H](O)CC(=O)[C@@H]1CCCCCCC(=O)OC (some centres not stated) | . | -95 | 93* | 33 | 106* | -6
CCCCCC1CCC(C(=O)O)CC1 (configuration not stated) | 0.4 | -38 | 12 | 57 | 26* | -13

Screens deposited in PubChem by several laboratories.
